Data as given in article PMC2921666 (Genes & cancer, 2010).

How the values were obtained:
[1] = tested on: JAK2 phosphorylation in Ba/F3:JAK2V617F cells; assay: JAK2 phosphorylation in IL-3-stimulated Ba/F3:JAK2V617F cells; assay type: cell-based, mouse; conditions: 2 hours, with recombinant IL-3
Procedure, shortened: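 Mid-log-phase Ba/F3:JAK2V617F cells were treated 2 h with the test compound at the indicated concentrations, including 1 h with 5 ng/mL recombinant mouse IL-3. Washed cells were lysed in detergent buffer. 50 µg of clarified lysate was run on SDS-PAGE and immunoblotted with anti-phospho-JAK2 (Tyr1007/1008). Blots were stripped and reprobed for total JAK2.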

[2] = target: recombinant V617F mutant JAK2 (aa 532-1132) (Homo sapiens, UniProt O60674, V617F); assay: Radiometric kinase assay, recombinant V617F mutant JAK2; assay type: biochemical; conditions: read-out: IC50, kinase activity of mutant JAK2 (V617F); JAK2-V617F aa 532-1132, GST-Abltide substrate, 20 μM ATP
Ba/F3:JAK2V617F cells = assay: Growth inhibition, Ba/F3:JAK2V617F cells; assay type: cell-based, mouse; conditions: 72 hours
Procedure, shortened: (§1)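 Cells grown 72 h with varying concentrations of test compound. Media: Ba/F3:JAK2V617F in RPMI 1640 with 10% FBS plus 1% WEHI-3B conditioned medium (IL-3 source); 32D:p210T315I in IMDM with 10% FBS; K562 in RPMI 1640 with 10% FBS; HEL and SET-2 in RPMI 1640 with 20% and 10% heat-inactivated FBS. Viability by Trypan blue exclusion; GI50 from percent viable cells plotted against drug concentration.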

SET2 cells = assay: Growth inhibition, SET-2 cells; assay type: cell-based, human; conditions: SET2 cells (hemizygous V617F), 72 hours
Procedure, shortened: as §1

HEL cells = assay: Growth inhibition, HEL cells; assay type: cell-based, human; conditions: 72 hours
Procedure, shortened: as §1

32D:p210T315I cells = assay: Growth inhibition, 32D:p210T315I cells; assay type: cell-based, murine; conditions: Mus musculus, 72 h
Procedure, shortened: as §1

K562 cells = assay: Growth inhibition, K562 cells; assay type: cell-based; conditions: Homo sapiens, K562, 72 h
Procedure, shortened: as §1

[3] = tested on: STAT-5 phosphorylation in 32D:p210T315I cells; assay: STAT-5 phosphorylation in 32D:p210T315I cells; assay type: cell-based, murine; conditions: 2 hours
Procedure, shortened: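 Exponentially growing 32D:p210T315I cells, kept in IMDM with 10% FBS, were given the test compound at the indicated concentrations for 2 h. They were then PBS-washed and lysed in detergent buffer. 50 µg of clarified lysate underwent SDS-PAGE and Western blotting for phospho-STAT-5.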

Sequence of recombinant V617F mutant JAK2 (aa 532-1132) (O60674 532-1132 V617F): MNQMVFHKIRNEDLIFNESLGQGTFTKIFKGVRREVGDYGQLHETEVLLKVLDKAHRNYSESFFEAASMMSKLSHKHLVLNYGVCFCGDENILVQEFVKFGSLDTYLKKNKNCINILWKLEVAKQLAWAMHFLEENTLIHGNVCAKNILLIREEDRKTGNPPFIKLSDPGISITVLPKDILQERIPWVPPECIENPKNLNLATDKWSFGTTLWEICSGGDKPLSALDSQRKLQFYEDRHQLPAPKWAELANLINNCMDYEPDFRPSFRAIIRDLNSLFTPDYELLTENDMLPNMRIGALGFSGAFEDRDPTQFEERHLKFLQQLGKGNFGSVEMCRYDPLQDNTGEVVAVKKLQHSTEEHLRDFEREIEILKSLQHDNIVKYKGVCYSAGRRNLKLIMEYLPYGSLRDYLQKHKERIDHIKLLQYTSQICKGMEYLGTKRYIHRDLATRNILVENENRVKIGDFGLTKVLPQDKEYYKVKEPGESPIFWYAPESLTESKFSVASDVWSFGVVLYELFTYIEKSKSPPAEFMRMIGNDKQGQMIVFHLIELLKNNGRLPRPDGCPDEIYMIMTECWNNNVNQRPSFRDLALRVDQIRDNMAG

Structure (SMILES) | inhibition of JAK2 phosphorylation in cells [1] | IC50 [2] [µM] | GI50 (Ba/F3:JAK2V617F cells) [µM] | GI50 (SET2 cells) [µM] | GI50 (HEL cells) [µM] | GI50 (32D:p210T315I cells) [µM] | GI50 (K562 cells) [µM] | inhibition of STAT-5 phosphorylation [3]
N#C/C(=C/c1ccc(O)c(O)c1)C(=O)NCc1ccccc1 [AG490] | did not inhibit JAK2 phosphorylation | 33.1 | 1 | > 20 | > 20 | – | – | –
Cc1ccc(NC(=O)c2ccc(CN3CCN(C)CC3)cc2)cc1Nc1nccc(-c2cccnc2)n1 [imatinib] | – | – | – | – | – | 20 to 30 | 0.1 to 0.2 | failed to do so
